IC50 data for 23 molecules are collected here from ChEMBL document CHEMBL2380254, “Optimization of tocotrienols as antiproliferative and antimigratory leads” (Eur J Med Chem, 2013).

The term IC50 denotes the point on the concentration scale where inhibition reaches its midpoint. Read a high IC50 as lower potency.

What all share (type): functional, cell-based
Experiment [1] in a line: Antiproliferative activity against mouse +SA cells by MTT assay. Conditions: +SA cell. The gist of the method: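 Mouse +SA mammary epithelial cells in serum-free DMEM/F12 with BSA, transferrin, insulin and EGF. Compounds from DMSO stock conjugated to BSA (overnight, 37 °C); 0–40 µM, final DMSO <0.1%. MTT 0.42 mg/mL for 4 h at 37 °C, isopropanol solubilization, OD 570 nm. Cell number from a standard curve; IC50 by non-linear regression.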

For experiment [2], the system named is MDA-MB-231. Description: Antimigratory activity against human MDA-MB-231 cells after 24 hrs by wound-healing assay. Conditions: MDA-MB-231, 24 h. The gist of the method: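 MDA-MB-231 in RPMI 1640 with 10% FBS grown to >95% confluent monolayer, scratched with a pipette tip and washed. Then 24 h exposure in 0.5% serum at five non-toxic concentrations in DMSO, triplicate, DMSO as negative control. Diff Quick fixed and stained; migrated cells counted in ≥3 random 40× fields. IC50 = concentration inhibiting migration of 50% of cells.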

For a further experiment, the system named is MCF7. Description: Antiproliferative activity against human MCF7 cells by MTT assay. The gist of the method: (§1)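 Cells plated at 8 × 10^3/well (MDA-MB-231) or 10^4/well (MCF7) in 96-well plates. Compounds fed in media with 5% FBS (MDA-MB-231) or 1% FBS (MCF7). MTT read-out of viable cells.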
Background: Tetrazolium dyes change colour on reduction, which living cells bring about.

The test system of experiment [3] is MDA-MB-231. Description: Antiproliferative activity against human MDA-MB-231 cells by MTT assay. The gist of the method:
as §1

SMILES strings stand for the structures.

Regarding `CC(C)=CCC/C(C)=C/CC/C(C)=C/CC[C@]1(C)CCc2c(CO)c(O)cc(C)c2O1`, in experiment [1], the IC50 is greater than 20 µM.

For `CC(C)=CCC/C(C)=C/CC/C(C)=C/CC[C@]1(C)CCc2c3c(cc(C)c2O1)OCN(C)C3`, in experiment [1], the IC50 came out at 1.3 µM.

As for `CC(C)=CCC/C(C)=C/CC/C(C)=C/CC[C@]1(C)CCc2c3c(c(C)c(C)c2O1)OCN(CCCCC(=O)O)C3`, it took 1.8 µM to reach half-maximal inhibition in experiment [1] (IC50).

The molecule `C=CCN1COc2c(C)c(C)c3c(c2C1)CC[C@@](C)(CC/C=C(\C)CC/C=C(\C)CCC=C(C)C)O3` had an IC50 in experiment [1] of 11.6 µM.

In the case of `CC(C)=CCC/C(C)=C/CC/C(C)=C/CC[C@]1(C)CCc2cc(O)cc(C)c2O1` [DELTA-TOCOTRIENOL], the IC50 with MDA-MB-231 [2] is greater than 40 µM.

In turn, `CC(C)=CCC/C(C)=C/CC/C(C)=C/CC[C@]1(C)CCc2c3c(cc(C)c2O1)OCN(Cc1cccc([N+](=O)[O-])c1)C3` had an IC50 in experiment [1] of 29.1 µM.

The molecule `CC(C)=CCC/C(C)=C/CC/C(C)=C/CC[C@]1(C)CCc2c3c(c(C)c(C)c2O1)OCN(C1CCN(Cc2ccccc2)CC1)C3` displayed an IC50 in experiment [1] of 8.7 µM.

`CC(C)=CCC/C(C)=C/CC/C(C)=C/CC[C@]1(C)CCc2c3c(c(C)c(C)c2O1)OCN(Cc1cccc([N+](=O)[O-])c1)C3` returned an IC50 in experiment [1] of 24.6 µM.

On to `CCOC(CCN1COc2cc(C)c3c(c2C1)CC[C@@](C)(CC/C=C(\C)CC/C=C(\C)CCC=C(C)C)O3)OCC`, for which the IC50 in experiment [1] amounted to 1 µM.

In the case of `CC(C)=CCC/C(C)=C/CC/C(C)=C/CC[C@]1(C)CCc2c3c(c(C)c(C)c2O1)OCN(CCCO)C3`, the IC50 in the experiment on MDA-MB-231 [2] was 8.1 µM; with MCF7 it was greater than 20 µM; with MDA-MB-231 [3], 9.6 µM; in experiment [1], 2.5 µM.

Regarding `CC(C)=CCC/C(C)=C/CC/C(C)=C/CC[C@]1(C)CCc2c3c(c(C)c(C)c2O1)OCN(C)C3`, inhibition in experiment [1] was half-maximal at 2.2 µM (IC50).

Regarding `CC(C)=CCC/C(C)=C/CC/C(C)=C/CC[C@]1(C)CCc2c3c(cc(C)c2O1)OCN(CCCCCC(=O)O)C3`, in experiment [1], the IC50 stood at 5.1 µM.

The molecule `CC(C)=CCC/C(C)=C/CC/C(C)=C/CC[C@]1(C)CCc2c(CO)c(O)c(C)c(C)c2O1` displayed an IC50 in experiment [1] of 2.6 µM.

`CC(C)=CCC/C(C)=C/CC/C(C)=C/CC[C@]1(C)CCc2c3c(c(C)c(C)c2O1)OCN(CCCCCC(=O)O)C3` displayed an IC50 in experiment [1] of 5 µM.

As for `CC(C)=CCC/C(C)=C/CC/C(C)=C/CC[C@]1(C)CCc2c3c(cc(C)c2O1)OCN(CCCCC(=O)O)C3`, inhibition in experiment [1] was half-maximal at 11.9 µM (IC50).

`CCOC(CCN1COc2c(C)c(C)c3c(c2C1)CC[C@@](C)(CC/C=C(\C)CC/C=C(\C)CCC=C(C)C)O3)OCC` came in with an IC50 in experiment [1] of 9.3 µM.

Turning to `CC(C)=CCC/C(C)=C/CC/C(C)=C/CC[C@]1(C)CCc2c3c(cc(C)c2O1)OCN(CCO)C3`, the IC50 in the experiment on MDA-MB-231 [2] is 1.3 µM; in the experiment on MCF7 it was 6 µM; in the experiment on MDA-MB-231 [3], greater than 5 µM; in experiment [1], 4.2 µM.

In the case of `COc1ccc(CCN2COc3cc4c(c(C)c3C2)O[C@](C)(CC/C=C(\C)CC/C=C(\C)CCC=C(C)C)CC4)cc1OC`, the IC50 in experiment [1] is 0.84 µM.

Regarding `CC(C)=CCC/C(C)=C/CC/C(C)=C/CC[C@]1(C)CCc2c3c(c(C)c(C)c2O1)OCN(Cc1ccccc1)C3`, the figures for the IC50 (in the experiment on MCF7; in the experiment with MDA-MB-231 [3]; in experiment [1]) were greater than 20 µM, 27.3 µM and 2 µM, respectively.

Consider `CC(C)=CCC/C(C)=C/CC/C(C)=C/CC[C@]1(C)CCc2c3c(c(C)c(C)c2O1)OCN(CC1CCNCC1)C3`, for which the IC50 in the experiment with MCF7 was greater than 20 µM; in the experiment on MDA-MB-231 [3], 0.8 µM; in experiment [1], 4.6 µM.

In experiment [1], `CC(C)=CCC/C(C)=C/CC/C(C)=C/CC[C@]1(C)CCc2cc(O)c(CO)c(C)c2O1` returned an IC50 of 6.6 µM.

Take `CC(C)=CCC/C(C)=C/CC/C(C)=C/CC[C@]1(C)CCc2c3c(c(C)c(C)c2O1)OCN(CCO)C3`: 1.7 µM corresponded to half-maximal inhibition in experiment [1] (IC50).

Regarding `CC(C)=CCC/C(C)=C/CC/C(C)=C/CC[C@]1(C)CCc2cc3c(c(C)c2O1)CN(CCO)CO3`, the IC50 in experiment [1] was determined as 0.96 µM.
